Activity calls are given as the source filed them. The rule behind the calls is not given here.
Legend:
[1] = molecular target: Serine/threonine-protein kinase PLK3 (Homo sapiens) (UniProt Q9H4B4); test: Inhibition of wild-type human partial length PLK3 (A42 to L334 residues) expressed in mammalian expression system at 1 uM by Kinomescan method
In short: (§1)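 Binding-competition screen on the KINOMEscan platform, run by the provider, with the test compound at 1 μM. Readout is percent of control: (test signal − positive control signal)/(negative control signal − positive control signal) × 100. The DMSO negative control is set as 100% Ctrl and a control compound as 0% Ctrl. Lower values mean stronger hits.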

[2] = molecular target: Tyrosine-protein kinase JAK3 (Homo sapiens) (UniProt P52333); test: Inhibition of wild-type human partial length JAK3 JH1 catalytic domain (I781 to S1124 residues) expressed in mammalian expression system at 1 uM by Kinomescan method; in short: as §1
[3] = molecular target: Phosphatidylinositol 4,5-bisphosphate 3-kinase catalytic subunit gamma isoform (Homo sapiens) (UniProt P48736); test: Inhibition of wild-type human partial length PIK3CG (S144 to A1102 residues) expressed in mammalian expression system at 1 uM by Kinomescan method; in short: as §1
Sequence of Phosphatidylinositol 4,5-bisphosphate 3-kinase catalytic subunit gamma isoform (Homo sapiens) (P48736 whole entry, looked up, the tested form may be a part, canonical isoform): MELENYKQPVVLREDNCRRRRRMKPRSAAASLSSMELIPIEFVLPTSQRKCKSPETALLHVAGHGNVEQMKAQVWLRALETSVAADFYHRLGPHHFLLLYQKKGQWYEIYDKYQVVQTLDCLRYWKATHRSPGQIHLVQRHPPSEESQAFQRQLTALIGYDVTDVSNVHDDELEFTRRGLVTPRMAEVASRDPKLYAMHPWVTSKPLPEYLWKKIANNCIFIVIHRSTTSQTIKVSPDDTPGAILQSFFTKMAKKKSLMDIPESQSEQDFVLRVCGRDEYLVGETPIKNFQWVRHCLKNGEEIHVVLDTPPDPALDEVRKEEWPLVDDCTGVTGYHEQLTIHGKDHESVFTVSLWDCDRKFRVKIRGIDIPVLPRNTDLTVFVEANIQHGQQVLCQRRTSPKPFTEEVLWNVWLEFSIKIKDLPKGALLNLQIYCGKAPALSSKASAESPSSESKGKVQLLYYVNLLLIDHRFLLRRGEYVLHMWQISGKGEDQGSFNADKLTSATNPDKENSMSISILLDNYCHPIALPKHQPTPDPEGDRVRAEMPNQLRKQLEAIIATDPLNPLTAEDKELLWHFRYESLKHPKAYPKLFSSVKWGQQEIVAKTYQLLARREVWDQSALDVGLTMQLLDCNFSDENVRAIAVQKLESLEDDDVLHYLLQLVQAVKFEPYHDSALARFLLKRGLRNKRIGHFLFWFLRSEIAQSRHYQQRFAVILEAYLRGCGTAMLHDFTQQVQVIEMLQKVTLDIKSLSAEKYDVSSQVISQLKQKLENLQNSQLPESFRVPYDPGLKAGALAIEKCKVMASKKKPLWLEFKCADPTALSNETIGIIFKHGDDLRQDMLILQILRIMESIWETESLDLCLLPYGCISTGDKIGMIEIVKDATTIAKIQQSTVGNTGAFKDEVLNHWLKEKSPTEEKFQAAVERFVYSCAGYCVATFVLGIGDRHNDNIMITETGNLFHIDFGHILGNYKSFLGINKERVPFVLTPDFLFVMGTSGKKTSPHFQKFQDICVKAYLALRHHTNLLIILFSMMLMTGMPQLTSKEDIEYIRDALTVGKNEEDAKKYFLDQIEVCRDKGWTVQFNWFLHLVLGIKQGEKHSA

[4] = molecular target: Serine/threonine-protein kinase PAK 4 (Homo sapiens) (UniProt O96013); test: Inhibition of wild-type human partial length PAK4 (Q144 to R438 residues) expressed in bacterial expression system at 1 uM by Kinomescan method; in short: as §1
Sequence of Serine/threonine-protein kinase PAK 4 (Homo sapiens) (O96013 whole entry, looked up, the tested form may be a part): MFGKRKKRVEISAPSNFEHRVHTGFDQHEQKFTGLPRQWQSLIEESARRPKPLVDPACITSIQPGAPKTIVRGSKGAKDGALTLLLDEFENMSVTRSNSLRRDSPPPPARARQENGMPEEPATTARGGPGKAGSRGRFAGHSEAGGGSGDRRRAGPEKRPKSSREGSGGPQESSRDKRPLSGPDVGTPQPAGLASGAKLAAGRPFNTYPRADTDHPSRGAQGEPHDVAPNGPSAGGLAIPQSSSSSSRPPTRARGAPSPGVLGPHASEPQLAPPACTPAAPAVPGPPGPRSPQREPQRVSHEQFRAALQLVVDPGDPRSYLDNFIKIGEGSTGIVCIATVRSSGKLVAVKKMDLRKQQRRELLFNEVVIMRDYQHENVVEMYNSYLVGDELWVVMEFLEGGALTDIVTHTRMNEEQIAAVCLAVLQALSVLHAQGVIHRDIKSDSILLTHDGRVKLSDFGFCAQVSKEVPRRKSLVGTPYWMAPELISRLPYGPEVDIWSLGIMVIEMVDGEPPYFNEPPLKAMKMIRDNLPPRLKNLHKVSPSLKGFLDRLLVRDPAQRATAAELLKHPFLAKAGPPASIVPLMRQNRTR

[5] = molecular target: Dual specificity tyrosine-phosphorylation-regulated kinase 1B (Homo sapiens) (UniProt Q9Y463); test: Inhibition of wild-type human full length DYRK1B (M1 to S629 residues) expressed in bacterial expression system at 1 uM by Kinomescan method
In short: (§2)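 KINOMEscan competition binding screen at 1 μM compound. Results reported as % of control = (test − positive control)/(DMSO negative control − positive control) × 100, where lower values mean stronger hits.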

[6] = molecular target: Aurora kinase B (Homo sapiens) (UniProt Q96GD4); test: Inhibition of wild-type human partial length AURKB (D25 to A303 residues) expressed in mammalian expression system at 1 uM by Kinomescan method; in short: as §1
[7] = molecular target: Phosphatidylinositol 4-phosphate 3-kinase C2 domain-containing subunit beta (Homo sapiens) (UniProt O00750); test: Inhibition of wild-type human partial length PIK3C2B (M1 to L1634 residues) expressed in mammalian expression system at 1 uM by Kinomescan method; in short: as §1
[8] = molecular target: Serine/threonine-protein kinase PAK 1 (Homo sapiens) (UniProt Q13153); test: Inhibition of wild-type human partial length PAK1 (S149 to H545 residues) expressed in bacterial expression system at 1 uM by Kinomescan method; in short: as §1
Sequence of Serine/threonine-protein kinase PAK 1 (Homo sapiens) (Q13153 whole entry, the tested form may be a part): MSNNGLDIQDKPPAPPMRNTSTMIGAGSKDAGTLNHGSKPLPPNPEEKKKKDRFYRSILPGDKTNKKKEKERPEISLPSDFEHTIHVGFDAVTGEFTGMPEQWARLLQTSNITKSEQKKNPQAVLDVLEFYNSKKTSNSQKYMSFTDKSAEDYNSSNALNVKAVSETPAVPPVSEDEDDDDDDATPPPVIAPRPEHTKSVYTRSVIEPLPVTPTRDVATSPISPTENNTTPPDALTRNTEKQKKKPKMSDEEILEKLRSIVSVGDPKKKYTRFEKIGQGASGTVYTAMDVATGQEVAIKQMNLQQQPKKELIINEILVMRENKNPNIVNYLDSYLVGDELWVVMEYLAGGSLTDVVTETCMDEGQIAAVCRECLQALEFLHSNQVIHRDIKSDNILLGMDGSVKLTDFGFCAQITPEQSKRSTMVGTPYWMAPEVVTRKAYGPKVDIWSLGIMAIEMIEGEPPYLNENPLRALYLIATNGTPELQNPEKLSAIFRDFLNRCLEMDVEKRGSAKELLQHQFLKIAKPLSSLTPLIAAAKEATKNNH

[9] = molecular target: Cyclin-dependent kinase 16 (Homo sapiens) (UniProt Q00536); test: Inhibition of wild-type human partial length PCTK1 (G160 to A474 residues) expressed in mammalian expression system at 1 uM by Kinomescan method; in short: as §1
Sequence of Cyclin-dependent kinase 16 (Homo sapiens) (Q00536 whole entry, the tested form may be a part): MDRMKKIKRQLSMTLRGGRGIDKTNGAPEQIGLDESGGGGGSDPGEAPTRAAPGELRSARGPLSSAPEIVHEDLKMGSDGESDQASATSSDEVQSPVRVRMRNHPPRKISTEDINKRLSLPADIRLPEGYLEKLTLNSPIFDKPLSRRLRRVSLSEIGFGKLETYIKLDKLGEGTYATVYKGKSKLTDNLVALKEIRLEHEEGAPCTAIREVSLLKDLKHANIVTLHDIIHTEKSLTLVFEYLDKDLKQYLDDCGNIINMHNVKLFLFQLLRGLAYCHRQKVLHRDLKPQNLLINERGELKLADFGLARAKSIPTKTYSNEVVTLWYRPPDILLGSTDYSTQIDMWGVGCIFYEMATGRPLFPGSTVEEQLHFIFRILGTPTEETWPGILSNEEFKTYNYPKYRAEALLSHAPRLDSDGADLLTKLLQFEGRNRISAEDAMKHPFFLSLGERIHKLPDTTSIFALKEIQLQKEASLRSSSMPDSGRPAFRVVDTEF

[10] = system: Mus musculus; test: Antiinflammatory activity in LPS-induced C57BL/6 mouse model of acute lung injury assessed as reduction in IL1beta mRNA level at 10 mg/kg, iv pretreated for 15 mins followed by LPS stimulation and measured after 6 hrs by SYBR green staining-based qRT-PCR analysis; type: functional, organism-based
In short: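 Total lung RNA extracted, with DNase I removal of residual DNA. Quantitative PCR with mouse gene primers; each gene normalized to β-actin. C57BL/6 mice given compound iv 15 min before intraperitoneal LPS (20 mg/kg) and killed at 6 h.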

[11] = molecular target: Serine/threonine-protein kinase ULK2 (Homo sapiens) (UniProt Q8IYT8); test: Inhibition of wild-type human partial length ULK2 (M1 to S301 residues) expressed in mammalian expression system at 1 uM by Kinomescan method
In short: (§3)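 Single-concentration screen at 1 μM on the KINOMEscan panel (98 kinases), run by the platform provider. Results are given as percent of control: % Ctrl = [(test signal − positive control signal)/(negative control signal − positive control signal)] × 100. DMSO serves as negative control (100% Ctrl) and a control compound as positive control (0% Ctrl). Lower values mean stronger binding hits.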

[12] = molecular target: Serine/threonine-protein kinase RIO2 (Homo sapiens) (UniProt Q9BVS4); test: Inhibition of wild-type human partial length RIOK2 (M1 to D313 residues) expressed in mammalian expression system at 1 uM by Kinomescan method; in short: as §1
[13] = molecular target: 3-phosphoinositide-dependent protein kinase 1 (Homo sapiens) (UniProt O15530); test: Inhibition of wild-type human full length PDPK1 (M1 to Q556 residues) expressed in bacterial expression system at 1 uM by Kinomescan method; in short: as §2
[14] = molecular target: Atypical kinase COQ8A, mitochondrial (Homo sapiens) (UniProt Q8NI60); test: Inhibition of wild-type human […] length ADCK3 (M280 to Q647 residues) expressed in bacterial expression system at 1 uM by Kinomescan method; in short: as §2
[15] = molecular target: Serine/threonine-protein kinase 32C (Homo sapiens) (UniProt Q86UX6); test: Inhibition of wild-type human partial length YANK3 (M68 to G486 residues) expressed in bacterial expression system at 1 uM by Kinomescan method; in short: as §3
[16] = molecular target: Tyrosine-protein kinase ZAP-70 (Homo sapiens) (UniProt P43403); test: Inhibition of wild-type human partial length ZAP70 (D20 to G299 residues) expressed in mammalian expression system at 1 uM by Kinomescan method; in short: as §3
Sequence of Tyrosine-protein kinase ZAP-70 (Homo sapiens) (P43403 whole entry, the tested form may be a part): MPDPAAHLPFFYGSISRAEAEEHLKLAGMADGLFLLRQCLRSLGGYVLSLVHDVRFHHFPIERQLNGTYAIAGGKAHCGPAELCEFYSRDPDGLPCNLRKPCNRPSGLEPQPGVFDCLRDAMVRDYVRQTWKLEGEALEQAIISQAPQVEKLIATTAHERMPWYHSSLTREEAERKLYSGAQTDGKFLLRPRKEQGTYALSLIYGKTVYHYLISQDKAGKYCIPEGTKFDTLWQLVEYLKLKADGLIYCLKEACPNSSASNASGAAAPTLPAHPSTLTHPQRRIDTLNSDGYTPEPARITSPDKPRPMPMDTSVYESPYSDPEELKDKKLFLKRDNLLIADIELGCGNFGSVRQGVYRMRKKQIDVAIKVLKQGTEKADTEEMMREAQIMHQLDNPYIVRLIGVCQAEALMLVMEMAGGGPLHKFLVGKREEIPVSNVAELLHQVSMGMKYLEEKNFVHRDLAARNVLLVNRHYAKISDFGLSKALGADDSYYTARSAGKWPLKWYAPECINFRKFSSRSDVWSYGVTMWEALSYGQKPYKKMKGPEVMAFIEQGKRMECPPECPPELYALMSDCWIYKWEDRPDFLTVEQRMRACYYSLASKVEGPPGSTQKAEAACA

[17] = system: Mus musculus; test: Antiinflammatory activity in LPS-induced C57BL/6 mouse model of acute lung injury assessed as reduction in F4/80 positive macrophage at 5 to 10 mg/kg, iv pretreated for 15 mins followed by LPS stimulation and measured after 6 hrs by ABC/hematoxylin staining-based immunohistochemistry analysis; type: functional, organism-based
In short: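 Male C57BL/6 mice (18−22 g; n=8 per group). Compound in 0.1% CMC-Na given by tail vein injection 15 min before intraperitoneal LPS (20 mg/kg); controls received saline. Mice were sacrificed 6 h after LPS, and serum and lung tissue were collected.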

[18] = molecular target: RAF proto-oncogene serine/threonine-protein kinase (Homo sapiens) (UniProt P04049); test: Inhibition of wild-type human partial length RAF1 (I330 to T640 residues) expressed in bacterial expression system at 1 uM by Kinomescan method; in short: as §1
[19] = molecular target: Tyrosine-protein kinase ABL1 (Homo sapiens) (UniProt P00519); test: Inhibition of wild-type human phosphorylated ABL1 (S229 to K512 residues) expressed in mammalian expression system at 1 uM by Kinomescan method; in short: as §3
[20] = system: Tyrosine-protein kinase ABL1 (Homo sapiens), P00519 [E255K]; test: Inhibition of human phosphorylated ABL1 E255K mutant (S229 to K512 residues) expressed in mammalian expression system at 1 uM by Kinomescan method; in short: as §2
[21] = molecular target: Tyrosine-protein kinase JAK2 (Homo sapiens) (UniProt O60674); test: Inhibition of wild-type human partial length JAK2 JH1 catalytic domain (A829 to G1132 residues) expressed in mammalian expression system at 1 uM by Kinomescan method; in short: as §1
[22] = molecular target: Hepatocyte growth factor receptor (Homo sapiens) (UniProt P08581); test: Inhibition of wild-type human partial length MET (D1010 to S1367 residues) expressed in bacterial expression system at 1 uM by Kinomescan method; in short: as §1
Sequence of Hepatocyte growth factor receptor (Homo sapiens) (P08581 whole entry, the tested form may be a part): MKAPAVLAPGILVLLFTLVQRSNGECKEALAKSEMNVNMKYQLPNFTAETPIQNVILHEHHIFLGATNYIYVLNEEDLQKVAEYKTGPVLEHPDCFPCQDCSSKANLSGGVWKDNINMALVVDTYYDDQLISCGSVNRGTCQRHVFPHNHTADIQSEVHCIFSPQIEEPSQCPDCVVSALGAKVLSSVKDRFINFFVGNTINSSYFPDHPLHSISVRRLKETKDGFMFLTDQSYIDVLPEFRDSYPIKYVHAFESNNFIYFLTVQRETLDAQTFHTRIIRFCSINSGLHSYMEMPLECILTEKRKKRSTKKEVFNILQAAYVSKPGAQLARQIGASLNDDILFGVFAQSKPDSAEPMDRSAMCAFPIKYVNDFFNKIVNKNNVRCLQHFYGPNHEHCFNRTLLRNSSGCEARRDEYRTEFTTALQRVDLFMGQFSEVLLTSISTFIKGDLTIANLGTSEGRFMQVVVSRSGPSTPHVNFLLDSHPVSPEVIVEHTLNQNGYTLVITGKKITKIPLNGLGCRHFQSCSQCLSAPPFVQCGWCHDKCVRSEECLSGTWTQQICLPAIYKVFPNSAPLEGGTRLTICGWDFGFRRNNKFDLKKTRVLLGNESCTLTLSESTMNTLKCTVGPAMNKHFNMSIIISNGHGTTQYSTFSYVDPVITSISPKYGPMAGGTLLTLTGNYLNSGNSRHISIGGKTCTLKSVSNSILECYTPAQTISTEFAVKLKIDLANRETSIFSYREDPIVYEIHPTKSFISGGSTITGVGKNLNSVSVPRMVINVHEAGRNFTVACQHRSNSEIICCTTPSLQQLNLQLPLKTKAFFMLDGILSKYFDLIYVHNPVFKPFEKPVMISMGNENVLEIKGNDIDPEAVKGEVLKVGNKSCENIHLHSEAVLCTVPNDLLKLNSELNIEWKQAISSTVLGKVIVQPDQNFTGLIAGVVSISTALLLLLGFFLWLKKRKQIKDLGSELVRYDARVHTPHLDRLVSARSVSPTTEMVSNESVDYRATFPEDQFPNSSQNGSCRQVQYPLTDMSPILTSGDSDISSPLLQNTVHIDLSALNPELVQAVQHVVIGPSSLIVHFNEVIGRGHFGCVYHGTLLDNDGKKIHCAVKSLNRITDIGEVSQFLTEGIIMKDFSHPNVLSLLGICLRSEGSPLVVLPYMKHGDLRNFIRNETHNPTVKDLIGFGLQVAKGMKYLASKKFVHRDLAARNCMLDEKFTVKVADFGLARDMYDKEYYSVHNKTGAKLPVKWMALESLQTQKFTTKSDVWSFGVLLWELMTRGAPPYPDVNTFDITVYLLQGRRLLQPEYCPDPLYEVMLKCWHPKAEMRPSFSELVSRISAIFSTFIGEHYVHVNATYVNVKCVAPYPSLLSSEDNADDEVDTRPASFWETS

In the case of O=C(Nc1ccc2[nH]nc(-c3ccc4[nH]ccc4c3)c2c1)c1c(Cl)cccc1Cl, the inhibition [1] is reported as “inactive”, the inhibition [2] is reported as “inactive” and the inhibition [3] is reported as “inactive”. The inhibition [4] was “inactive”, the inhibition [5] was “inactive” and the inhibition [6] was “inactive”. The inhibition [7] was “inactive”, the inhibition [8] was “inactive” and the inhibition [9] was “inactive”. For the same compound, the Activity [10] was “Active”, the inhibition [11] was “inactive” and the inhibition [12] was “inactive”. The inhibition [13] was “inactive”, the inhibition [14] was “inactive” and the inhibition [15] was “inactive”. The inhibition [16] was “inactive”, the Activity [17] was “Active” and the inhibition [18] was “inactive”. The inhibition [19] was “inactive”, the inhibition [20] was “inactive” and the inhibition [21] was “inactive”. For the same compound, the inhibition [22] was “inactive”.

Reference: ChEMBL document CHEMBL4304739, “Discovery of 3-(Indol-5-yl)-indazole Derivatives as Novel Myeloid Differentiation Protein 2/Toll-like Receptor 4 Antagonists for Treatment of Acute Lung Injury” (J Med Chem, 2019)
